Measured values taken from publication PMC3947009 (ACS Chemical Biology, 2013).
Values joined by “and” are separate entries in the source; they are usually repeats but may differ in a detail not shown here. Equal entries are not always repeated.

Target: GluA2 LBD (S1S2J, rat GluA2-flop subunit, N754S) (Rattus norvegicus, UniProt P19491, DEL528-650/N775S/S652T/V651G)
Type: biochemical
Procedure, shortened: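 Trypsin-detagged LBD (residues N392-K506/P632-S775, GT linker) from E. coli Origami B(DE3), purified by ion exchange and sizing. Protein 0.017–0.1 mM in 10 mM glutamate, 25 mM NaCl, 25 mM Tris-Cl pH 7, with modulator from DMSO (1 µL per 30 µL); kept at 4 °C; synchrotron SAXS. Dimer fraction fit with monomer/dimer form factors (1FTJ); EC50 from dimerization curves; constants from simultaneous one- or two-site equilibrium fits.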

| EC50 | Kd | fold lower EC50 for dimerization than HFMZ (CYTZ vs HFMZ) | fold lower EC50 for dimerization than TCMZ (CYTZ vs TCMZ) | Structure (SMILES) |
| --- | --- | --- | --- | --- |
| 100 to 200 µM | ~5 µM | 20 × | 10 × | NS(=O)(=O)c1cc2c(cc1Cl)NC(C1CC3C=CC1C3)NS2(=O)=O (centres unmarked) [CYTZ, cyclothiazide] |
| 2000 to 5000 µM | ~5 µM |  |  | NS(=O)(=O)c1cc2c(cc1C(F)(F)F)NCNS2(=O)=O [HFMZ, hydroflumethiazide] |
| 1000 to 2000 µM | 46.8 µM and ~50 µM |  |  | NS(=O)(=O)c1cc2c(cc1Cl)NC(C(Cl)Cl)NS2(=O)=O (centres unmarked) [TCMZ, trichlormethiazide] |
